Assay results pooled from the literature.
Lines come from different studies, so protocols differ.
CDK9 with cyclin T1: Cyclin-dependent kinase 9, with cyclin T1 (CDK9, Homo sapiens, UniProt P50750)
CDK9 with cyclin K: Cyclin-dependent kinase 9, with cyclin K (CDK9, Homo sapiens, UniProt P50750)
CDK9: Cyclin-dependent kinase 9 (CDK9, Homo sapiens, UniProt P50750)

SMILES | target | test | conditions | quantity | value
Cc1ccc(-n2nc(C(C)(C)C)cc2NC(=O)Nc2ccc(OCCN3CCOCC3)c3ccccc23)cc1 | CDK9 with cyclin T1 | enzyme activity, inhibitor | 10 µM | inhibition | -17%
COc1cc(-c2cc(-c3ccc(N4CCNCC4)cc3)cnc2C)cc(OC)c1OC | CDK9 with cyclin T1 | enzyme activity, inhibitor | 1 µM | inhibition | 3%
O=C1NC(=O)c2cc(Nc3ccc(F)cc3)c(Nc3ccc(F)cc3)cc21 | CDK9 with cyclin K | cell-free assay | 0.5 µM | remaining signal | 90.8%
CCN(CC)CCNC(=O)c1c(C)[nH]c(/C=C2\C(=O)Nc3ccc(F)cc32)c1C | CDK9 with cyclin T1 | enzyme activity, inhibitor | 10 µM | inhibition | 37%
CCOC(=O)c1cc2cc(-c3cc(C(=O)NCc4ccc(C(=O)O)cc4)nn3C)ccc2[nH]1 | CDK9 | cell-free assay, competition with immobilised ligand | 0.1 µM | remaining binding | 97%
Nc1ncnc2occ(-c3ccc(NC(=O)Nc4cc(C(F)(F)F)ccc4F)cc3)c12 | CDK9 | cell-free assay, inhibitor | 20 µM | remaining signal | 0.15%
CNC(=O)c1cc(Oc2ccc(NC(=O)Nc3ccc(Cl)c(C(F)(F)F)c3)cc2)ccn1 | CDK9 with cyclin T1 | enzyme activity, inhibitor | 10 µM | inhibition | -6%
CN(C)CC#Cc1ccc(OCCCc2sc(N3CCc4cccc(C(=O)Nc5nc6ccccc6s5)c4C3)nc2C(=O)O)c(F)c1 | CDK9 | cell-free assay, competition with immobilised ligand | 1 µM | remaining binding | 94%
N#CCCc1ccc2c(c1)-c1[nH]c3ccc([N+](=O)[O-])cc3c1CC(=O)N2 | CDK9 with cyclin T1 | cell-free assay | 0.5 µM | remaining signal | 28.6%
Cn1cncc1C1=CN(c2ncnc3[nH]cnc23)CCS1 | CDK9 | enzyme activity, inhibitor, radiometric | 50 nM | inhibition | 12.4%
Cc1ccc(NC(=O)c2ccc(CN3CCN(C)CC3)cc2)cc1Nc1nc(-c2cccnc2)cs1 | CDK9 with cyclin K | cell-free assay | 0.5 µM | remaining signal | 109%
CCCS(=O)(=O)Nc1ccc(F)c(C(=O)c2c[nH]c3ncc(-c4ccc(Cl)cc4)cc23)c1F | CDK9 with cyclin T1 | enzyme activity, inhibitor | 1 µM | inhibition | < 10%
CS(=O)(=O)CCNCc1ccc(-c2ccc3ncnc(Nc4ccc(OCc5cccc(F)c5)c(Cl)c4)c3c2)o1 | CDK9 with cyclin K | cell-free assay | 0.5 µM | remaining signal | 103%
Nc1nc(Nc2ccc(S(N)(=O)=O)cc2)sc1C(=O)c1ccccc1[N+](=O)[O-] | CDK9 | enzyme activity, inhibitor | 0.1 µM | inhibition | 90 to 93%
CCCCN(CCCC)C(=O)CN1C[C@@H](c2cc(OC)c3c(c2)OCO3)[C@H](C(=O)O)[C@H]1CC(C)(C)CCC | CDK9 | cell-free assay, competition with immobilised ligand | 1 µM | remaining binding | 100%
CCCOc1ccc(OC)c(F)c1C(=O)c1ccc(C(=O)N[C@@H]2CNC[C@H]2NC(=O)c2ccc3[nH]ncc3c2)cc1 | CDK9 with cyclin T1 | enzyme activity, inhibitor | 10 µM | remaining activity | 101%

SMILES | target | test | conditions | quantity | value
COc1cc(Cl)c(C(=O)N[C@@H](CN[C@H]2CC[C@@H](N)CC2)Cc2ccc(C#N)cc2)cc1-c1ccc(CN[C@H](C)c2ccc(C)cc2)o1 | CDK9 with cyclin T1 | enzyme activity, inhibitor | 1 µM | remaining activity | 99%
Cc1nc(C2CCN(C(=O)c3ccc(OC(F)(F)F)cc3N)CC2)c2ncc(N3CCN(C)CC3)cc2n1 | CDK9 | cell-free assay, competition with immobilised ligand | 1 µM | remaining binding | 79%
CCCCNc1ncc2c(-c3ccc(F)cc3)nn(C[C@H]3CC[C@H](N)CC3)c2n1 | CDK9 | target engagement in cells, inhibitor, chemoproteomics | 20 mM | inhibition | 29.3%
O=C1Nc2ccc(Cl)cc2C1=Cc1cc(Cl)c(O)c(Cl)c1 | CDK9 with cyclin K | cell-free assay | 0.5 µM | remaining signal | 79.4%
CC(=O)N1CCC(c2ccc(C(=O)NC(=N)N)cc2C(F)(F)F)CC1 | CDK9 | cell-free assay, competition with immobilised ligand | 1 µM | remaining binding | 100%
CCOc1cc(-c2nncn2C)ccc1Nc1ncc2cc(C)nc(NCC(C)(C)C)c2n1 | CDK9 with cyclin K | cell-free assay, TR-FRET | 1 µM | inhibition | ≤ 15%
CN(C)C1CCN(CC#Cc2nn(C3CCCC3)c3nc(NCc4ccccc4)ncc23)C1 (stereo not shown) | CDK9 with cyclin T1 | enzyme activity, inhibitor, FRET | 1 µM | inhibition | 1%
CS(=O)(=O)NCC[C@H](NC(=O)c1cncc2c1cnn2-c1ccc(F)cc1)c1ccnc(S(C)(=O)=O)c1 | CDK9 | cell-free assay, competition with immobilised ligand | 1 µM | remaining binding | 100%
COc1cccc2c(NCc3ccccc3)nc(-n3c(N)nc4ccccc43)nc12 | CDK9 | target engagement in cells, inhibitor, chemoproteomics | 20 mM | inhibition | -14.5%
O=C(CSc1nc2nccnc2c(=O)n1CCc1ccccc1)Nc1nccs1 | CDK9 with cyclin K | enzyme activity, inhibitor | 10 µM | inhibition | -8%
O=C1CCc2cc(Nc3cc(OC4CCOCC4)c([N+](=O)[O-])cc3Cl)ccc2N1 | CDK9 | cell-free assay, competition with immobilised ligand | 1 µM | remaining binding | 97%
CC(C)(C)c1nc(-c2cccc(NS(=O)(=O)c3c(F)cccc3F)c2F)c(-c2ccnc(N)n2)s1 | CDK9 with cyclin K | enzyme activity, inhibitor, radiometric | 1 µM | remaining activity | 98%
Cc1ccc(Nc2nccc(N(C)c3ccc4c(C)n(C)nc4c3)n2)cc1S(N)(=O)=O | CDK9 with cyclin K | enzyme activity, inhibitor | 0.5 µM | remaining activity | 92.7%
C[C@H](c1cccc(C#N)c1)n1cc(Cl)cc(C(N)=O)c1=N | CDK9 | cell-free assay, competition with immobilised ligand | 1 µM | remaining binding | 84%
CC(C)(C)c1nc2c(s1)c1nc(N)ncc1c1ccc(NS(=O)(=O)c3c(F)cccc3F)c(F)c12 | CDK9 with cyclin T1 | enzyme activity, inhibitor, radiometric | 1 µM | remaining activity | 102%
